Reference: ChEMBL document CHEMBL3217512, “Indole/triazole conjugates are selective inhibitors and inducers of bacterial biofilms” (Medchemcomm, 2013)
pIC50: −log10 of the molar value.

How the values were obtained:
Escherichia coli [1] = assay: Antimicrobial activity against Escherichia coli K-12 ER2718 assessed as effect on planktonic growth at PC75 after 2 to 24 hrs by colony count method; type: organism-based; conditions: in vivo
Staphylococcus aureus [2] = assay: Inhibition of biofilm formation in methicillin-resistant Staphylococcus aureus BAA 44 at 150 uM after 24 hrs by crystal violet staining-based assay relative to control; type: functional; conditions: BAA 44, 24 h
In short: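 Static biofilm development in MRSA, read out by crystal violet staining against an untreated control. Initial screen at 150 μM. Inhibitors then went to dose-response, with IC50 taken as the concentration giving 50% inhibition of biofilm growth. Induction was judged at 50 μM: under 50% induction counted as "inducer", over 50% as "strong inducer".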

Staphylococcus aureus [3] = assay: Antimicrobial activity against methicillin-resistant Staphylococcus aureus BAA 44 assessed as effect on planktonic growth at IC50 after 2 to 24 hrs by colony count method; type: organism-based; conditions: in vivo
Escherichia coli [4] = assay: Antimicrobial activity against Escherichia coli K-12 ER2718 assessed as effect on planktonic growth at PC25 after 2 to 24 hrs by colony count method; type: organism-based
Escherichia coli [5] = assay: Antimicrobial activity against Escherichia coli K-12 ER2718 assessed as effect on planktonic growth at PC25 after 2 to 24 hrs; type: organism-based
Escherichia coli [6] = assay: Induction of biofilm formation in Escherichia coli K-12 ER2718 assessed as concentration required for 50% promotion of biofilm formation after 24 hrs by crystal violet staining-based assay; type: functional
In short: (§1)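 For strong inducers of E. coli biofilm, dose-response curves were run in the static crystal violet assay. PC25, PC50 and PC75 are the concentrations promoting biofilm formation by 25%, 50% and 75%.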

Escherichia coli [7] = assay: Antimicrobial activity against Escherichia coli K-12 ER2718 assessed as effect on planktonic growth at 50 uM after 2 to 24 hrs; type: organism-based
In short: (§2)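 Growth curve analysis of planktonic bacteria with each biofilm inducer at 50 μM, used to assess toxicity.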

Escherichia coli [8] = assay: Antimicrobial activity against Escherichia coli K-12 ER2718 assessed as effect on planktonic growth at PC50 after 2 to 24 hrs by colony count method; type: organism-based; conditions: in vivo
Staphylococcus aureus [9] = assay: Antimicrobial activity against Staphylococcus aureus 29213 assessed as effect on planktonic growth at IC50 after 2 to 24 hrs by colony count method; type: organism-based; conditions: in vivo
Staphylococcus aureus [10] = assay: Inhibition of biofilm formation in Staphylococcus aureus 29213 after 24 hrs by crystal violet staining-based assay; type: functional, organism-based; conditions: Staphylococcus aureus, 29213, 24 h
In short: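 Compounds active in the 150 μM screen were taken into dose-response studies under static conditions with a crystal violet read-out. IC50 is the concentration that inhibits 50% of biofilm growth relative to an untreated control.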

Escherichia coli [11] = assay: Induction of biofilm formation in Escherichia coli K-12 ER2718 at 50 uM after 24 hrs by crystal violet staining-based assay relative to control; type: functional
In short: (§3)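 Static biofilm assay with compounds at 50 μM and crystal violet read-out, relative to an untreated control. Compounds increasing biofilm by less than 50% were called inducers, and by more than 50% strong inducers.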

Escherichia coli [12] = assay: Antimicrobial activity against Escherichia coli K-12 ER2718 assessed as effect on planktonic growth at PC75 after 2 to 24 hrs; type: organism-based; conditions: in vivo
Escherichia coli [13] = assay: Induction of biofilm formation in Escherichia coli K-12 ER2718 assessed as concentration required for 25% promotion of biofilm formation after 24 hrs by crystal violet staining-based assay; type: functional; in short: as §1
Escherichia coli [14] = assay: Induction of biofilm formation in Escherichia coli K-12 ER2718 assessed as concentration required for 75% promotion of biofilm formation after 24 hrs by crystal violet staining-based assay; type: functional; in short: as §1
Acinetobacter baumannii [15] = assay: Antimicrobial activity against Acinetobacter baumannii 19606 assessed as effect on planktonic growth at IC50 after 2 to 24 hrs; design: species or system ATCC 19606
Acinetobacter baumannii [16] = assay: Antimicrobial activity against Acinetobacter baumannii 19606 assessed as effect on planktonic growth at IC50 after 2 to 24 hrs by colony count method; design: species or system ATCC 19606
Escherichia coli [17] = assay: Antimicrobial activity against Escherichia coli K-12 ER2718 assessed as effect on planktonic growth at IC50 after 2 to 24 hrs by colony count method; type: organism-based
Escherichia coli [18] = assay: Antimicrobial activity against Escherichia coli K-12 ER2718 assessed as effect on planktonic growth at PC50 after 2 to 24 hrs; type: organism-based
Staphylococcus aureus [19] = assay: Antimicrobial activity against Staphylococcus aureus 29213 assessed as effect on planktonic growth at IC50 after 2 to 24 hrs; type: organism-based; conditions: in vivo
Acinetobacter baumannii [20] = assay: Inhibition of biofilm formation in Acinetobacter baumannii 19606 at 150 uM after 24 hrs by crystal violet staining-based assay relative to control; type: functional; conditions: ATCC 19606 = CIP 70.34 = JCM 6841, 24 h
Escherichia coli [21] = assay: Antimicrobial activity against Escherichia coli K-12 ER2718 assessed as effect on planktonic growth at IC50 after 2 to 24 hrs; type: organism-based
Staphylococcus aureus [22] = assay: Antimicrobial activity against methicillin-resistant Staphylococcus aureus BAA 44 assessed as effect on planktonic growth at IC50 after 2 to 24 hrs; type: organism-based; conditions: in vivo
Acinetobacter baumannii [23] = assay: Antimicrobial activity against Acinetobacter baumannii 19606 assessed as effect on planktonic growth at PC25 after 2 to 24 hrs by colony count method; design: species or system ATCC 19606
Staphylococcus aureus [24] = assay: Antimicrobial activity against Staphylococcus aureus 29213 assessed as effect on planktonic growth at PC75 after 2 to 24 hrs; type: organism-based; conditions: in vivo
Acinetobacter baumannii [25] = assay: Antimicrobial activity against Acinetobacter baumannii 19606 assessed as effect on planktonic growth at 50 uM after 2 to 24 hrs; design: species or system ATCC 19606; in short: as §2
Staphylococcus aureus [26] = assay: Antimicrobial activity against Staphylococcus aureus 29213 assessed as effect on planktonic growth at PC25 after 2 to 24 hrs by colony count method; type: organism-based; conditions: in vivo
Staphylococcus aureus [27] = assay: Antimicrobial activity against Staphylococcus aureus 29213 assessed as effect on planktonic growth at 50 uM after 2 to 24 hrs; type: organism-based; in short: as §2
Acinetobacter baumannii [28] = assay: Antimicrobial activity against Acinetobacter baumannii 19606 assessed as effect on planktonic growth at PC75 after 2 to 24 hrs; design: species or system ATCC 19606
Staphylococcus aureus [29] = assay: Antimicrobial activity against Staphylococcus aureus 29213 assessed as effect on planktonic growth at PC50 after 2 to 24 hrs; type: organism-based; conditions: in vivo
Acinetobacter baumannii [30] = assay: Antimicrobial activity against Acinetobacter baumannii 19606 assessed as effect on planktonic growth at PC75 after 2 to 24 hrs by colony count method; design: species or system ATCC 19606
Acinetobacter baumannii [31] = assay: Induction of biofilm formation in Acinetobacter baumannii 19606 at 50 uM after 24 hrs by crystal violet staining-based assay relative to control; type: functional, ATCC 19606 = CIP 70.34 = JCM 6841; in short: as §3
Staphylococcus aureus [32] = assay: Antimicrobial activity against Staphylococcus aureus 29213 assessed as effect on planktonic growth at PC50 after 2 to 24 hrs by colony count method; type: organism-based; conditions: in vivo
Staphylococcus aureus [33] = assay: Antimicrobial activity against Staphylococcus aureus 29213 assessed as effect on planktonic growth at PC75 after 2 to 24 hrs by colony count method; type: organism-based; conditions: in vivo
Acinetobacter baumannii [34] = assay: Antimicrobial activity against Acinetobacter baumannii 19606 assessed as effect on planktonic growth at PC25 after 2 to 24 hrs; design: species or system ATCC 19606
Staphylococcus aureus [35] = assay: Induction of biofilm formation in Staphylococcus aureus 29213 at 50 uM after 24 hrs by crystal violet staining-based assay relative to control; type: functional; in short: as §3
Acinetobacter baumannii [36] = assay: Antimicrobial activity against Acinetobacter baumannii 19606 assessed as effect on planktonic growth at PC50 after 2 to 24 hrs; design: species or system ATCC 19606
Staphylococcus aureus [37] = assay: Antimicrobial activity against Staphylococcus aureus 29213 assessed as effect on planktonic growth at PC25 after 2 to 24 hrs; type: organism-based; conditions: in vivo
Acinetobacter baumannii [38] = assay: Antimicrobial activity against Acinetobacter baumannii 19606 assessed as effect on planktonic growth at PC50 after 2 to 24 hrs by colony count method; design: species or system ATCC 19606

Row | Compound | Activity (Escherichia coli [1]) | inhibition at 150 µM (Staphylococcus aureus [2]) [%] | Activity (Staphylococcus aureus [3]) | Activity (Escherichia coli [4]) | Activity (Escherichia coli [5]) | Activity (Escherichia coli [7]) | Activity (Escherichia coli [8]) | Activity (Staphylococcus aureus [9]) | pIC50 (Staphylococcus aureus [10]) | Activity (Escherichia coli [11]) [%] | Activity (Escherichia coli [12]) | Activity (Acinetobacter baumannii [15]) | Activity (Acinetobacter baumannii [16]) | Activity (Escherichia coli [17]) | Activity (Escherichia coli [18]) | Activity (Staphylococcus aureus [19]) | Activity (Escherichia coli [21]) | Activity (Staphylococcus aureus [22]) | Activity (Acinetobacter baumannii [23]) | Activity (Acinetobacter baumannii [25]) | also measured
1 | CCCCCc1ccc(C(=O)NCCn2cc(Cc3c[nH]c4ccccc34)nn2)cc1 | Non-toxic | < 5 | Non-toxic | Non-toxic | Non-toxic | Non-toxic | Non-toxic | Non-toxic | 4.35 | >50 | Non-toxic | Non-toxic | Non-toxic | Non-toxic | Non-toxic | Non-toxic | Non-toxic | Non-toxic | – | – | Activity (Escherichia coli [6]): 74.8 µM; Activity (Escherichia coli [13]): 48.3 µM; Activity (Escherichia coli [14]): 111.6 µM; inhibition at 150 µM (Acinetobacter baumannii [20]): < 5%
2 | O=C(NCCn1cc(Cc2c(Br)[nH]c3ccccc23)nn1)c1ccccc1F | Non-toxic | 20 | Non-toxic | Non-toxic | Non-toxic | Non-toxic | Non-toxic | Non-toxic | – | <50 | Non-toxic | Non-toxic | Non-toxic | Non-toxic | Non-toxic | Non-toxic | Non-toxic | Non-toxic | Non-toxic | Non-toxic | Activity (Staphylococcus aureus [24]): Non-toxic; Activity (Staphylococcus aureus [26]): Non-toxic; Activity (Staphylococcus aureus [27]): Non-toxic; Activity (Acinetobacter baumannii [28]): Non-toxic; Activity (Staphylococcus aureus [29]): Non-toxic; Activity (Acinetobacter baumannii [30]): Non-toxic; Activity (Acinetobacter baumannii [31]): <50%; Activity (Staphylococcus aureus [32]): Non-toxic; Activity (Staphylococcus aureus [33]): Non-toxic; Activity (Acinetobacter baumannii [34]): Non-toxic; Activity (Staphylococcus aureus [35]): <50%; Activity (Acinetobacter baumannii [36]): Non-toxic; Activity (Staphylococcus aureus [37]): Non-toxic; Activity (Acinetobacter baumannii [38]): Non-toxic
3 | O=C(Cn1cc(Cc2csc3ccccc23)nn1)Nc1ccccc1 | Non-toxic | 20 | Non-toxic | Non-toxic | Non-toxic | Non-toxic | Non-toxic | Non-toxic | 3.67 | <50 | Non-toxic | Non-toxic | Non-toxic | Non-toxic | Non-toxic | Non-toxic | Non-toxic | Non-toxic | Non-toxic | Non-toxic | Activity (Acinetobacter baumannii [28]): Non-toxic; Activity (Acinetobacter baumannii [30]): Non-toxic; Activity (Acinetobacter baumannii [31]): <50%; Activity (Acinetobacter baumannii [34]): Non-toxic; Activity (Acinetobacter baumannii [36]): Non-toxic; Activity (Acinetobacter baumannii [38]): Non-toxic
